In ChEMBL document CHEMBL3616378 (J Med Chem, 2015):

Legend:
[1] = molecular target: Metabotropic glutamate receptor 2 (Homo sapiens, UniProt Q14416, L300Q); experiment: Agonist activity at human recombinant mGlu2 receptor L300Q mutant expressed in AV12 cells assessed as stimulation of Ca2+ mobilization after 1 hr by FLIPR assay; format: functional, cell-based
[2] = molecular target: T1, Metabotropic glutamate receptor 3 (Homo sapiens, UniProt Q14832); experiment: Agonist activity at wild type human recombinant mGlu3 receptor expressed in AV12 cells assessed as stimulation of Ca2+ mobilization after 1 hr by FLIPR assay; format: functional, cell-based
T1 sequence (Q14832 whole entry): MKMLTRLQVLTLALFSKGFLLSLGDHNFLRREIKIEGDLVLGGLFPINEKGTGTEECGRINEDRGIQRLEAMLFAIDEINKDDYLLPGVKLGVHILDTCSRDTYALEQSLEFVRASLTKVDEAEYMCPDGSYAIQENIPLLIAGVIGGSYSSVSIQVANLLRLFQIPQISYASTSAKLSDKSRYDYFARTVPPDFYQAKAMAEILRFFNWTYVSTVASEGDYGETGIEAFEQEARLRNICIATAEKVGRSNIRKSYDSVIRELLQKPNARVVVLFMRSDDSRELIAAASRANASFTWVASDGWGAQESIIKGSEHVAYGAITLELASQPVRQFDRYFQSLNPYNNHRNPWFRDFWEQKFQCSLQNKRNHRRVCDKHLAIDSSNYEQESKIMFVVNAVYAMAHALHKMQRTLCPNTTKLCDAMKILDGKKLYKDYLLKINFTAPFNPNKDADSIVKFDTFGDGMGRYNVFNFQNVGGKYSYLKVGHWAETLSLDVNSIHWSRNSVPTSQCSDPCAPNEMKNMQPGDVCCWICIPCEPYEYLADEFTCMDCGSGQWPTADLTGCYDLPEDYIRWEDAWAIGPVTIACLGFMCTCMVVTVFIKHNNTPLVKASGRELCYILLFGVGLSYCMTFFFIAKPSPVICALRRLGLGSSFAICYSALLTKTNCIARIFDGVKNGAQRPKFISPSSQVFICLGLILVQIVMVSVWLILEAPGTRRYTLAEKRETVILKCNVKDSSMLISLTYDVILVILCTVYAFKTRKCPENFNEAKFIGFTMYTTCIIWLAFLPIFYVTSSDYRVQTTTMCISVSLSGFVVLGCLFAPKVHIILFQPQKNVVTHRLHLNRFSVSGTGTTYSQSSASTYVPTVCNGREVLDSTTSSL

[3] = molecular target: Metabotropic glutamate receptor 3 (Homo sapiens, UniProt Q14832, D279E/Q306L); experiment: Agonist activity at human recombinant mGlu3 receptor D279E and Q306L mutant expressed in AV12 cells assessed as stimulation of Ca2+ mobilization after 1 hr by FLIPR assay; format: functional, cell-based
[4] = Aqueous solubility of the compound at pH 7.4; format: physicochemical
[5] = Solubility of the compound in DMSO at 20 uM; format: physicochemical
[6] = Metabolic stability of the compound in dog hepatocytes assessed as loss of compound at 2 uM; format: ADME, cell-based, Canis lupus familiaris, Hepatocyte; settings: read-out: Drug degradation
Summary of the method: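 Hepatocytes from mouse, rat, dog and human; compound tested at 2 µM; percent loss of parent compound measured.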

CYP3A4 = CYP3A4 (Homo sapiens, UniProt P08684); experiment: Inhibition of human CYP3A4 at 10 uM; format: ADME
CYP3A4, sequence (P08684 whole entry, canonical isoform): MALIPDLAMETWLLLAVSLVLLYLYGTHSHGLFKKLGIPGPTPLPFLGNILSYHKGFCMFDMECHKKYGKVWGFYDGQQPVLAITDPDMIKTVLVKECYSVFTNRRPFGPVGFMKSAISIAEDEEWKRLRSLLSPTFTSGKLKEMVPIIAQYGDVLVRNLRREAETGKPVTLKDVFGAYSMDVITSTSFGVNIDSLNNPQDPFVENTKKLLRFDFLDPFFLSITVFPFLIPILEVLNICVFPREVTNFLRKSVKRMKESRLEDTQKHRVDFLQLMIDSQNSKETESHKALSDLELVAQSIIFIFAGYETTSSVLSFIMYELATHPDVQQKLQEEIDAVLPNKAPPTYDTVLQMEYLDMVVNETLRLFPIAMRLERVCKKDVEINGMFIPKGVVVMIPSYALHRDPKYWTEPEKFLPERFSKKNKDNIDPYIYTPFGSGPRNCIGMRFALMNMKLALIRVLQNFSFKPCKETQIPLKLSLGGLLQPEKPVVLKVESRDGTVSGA
Summary of the method: (§1)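 Inhibition of human CYP isoforms was measured with the compound tested at 10 µM.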

CYP2D6 = CYP2D6 (Homo sapiens, UniProt P10635); experiment: Inhibition of human CYP2D6 at 10 uM; format: ADME; summary of the method: as §1
CYP2C9 = CYP2C9 (Homo sapiens, UniProt P11712); experiment: Inhibition of human CYP2C9 at 10 uM; format: ADME; summary of the method: as §1
[7] = Fraction unbound in rat plasma; format: ADME, cell-free
[8] = Clearance in Sprague-Dawley rat at 1 mg/kg, iv; format: ADME, organism-based; settings: in vivo
Summary of the method: (§2)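 Fasted male Sprague–Dawley rats (~250 g) received a single dose of compound dissolved in water and adjusted to pH 7–7.5 with NaOH, given iv, by oral gavage or ip. Serial blood samples (11–12 per rat) were drawn from a jugular vein catheter into EDTA and kept frozen. Plasma was mixed with methanol:water (1:1) containing an analogue internal standard for analysis. Mean plasma parameters are reported.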

[9] = Volume of distribution at steady state in Sprague-Dawley rat at 1 mg/kg, iv; format: ADME, organism-based; settings: in vivo, read-out: Vdss
Summary of the method: (§3)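 Compound dissolved in water, pH adjusted to 7–7.5 with NaOH; single dose to fasted male Sprague–Dawley rats (~250 g) by oral gavage, intravenous or intraperitoneal route. Serial blood (11–12 samples per rat) from jugular vein catheter into EDTA tubes, centrifuged, frozen; 25 µL plasma mixed with methanol:water (1:1) containing analogue internal standard.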

[10] = Half life in Sprague-Dawley rat at 5 mg/kg, po; format: ADME, organism-based; settings: in vivo; summary of the method: as §2
[11] = Oral bioavailability in Sprague-Dawley rat at 5 mg/kg; format: ADME, organism-based; settings: in vivo; summary of the method: as §3
[12] = Tmax in Sprague-Dawley rat at 1 mg/kg, ip; format: ADME, organism-based; settings: in vivo; summary of the method: as §3
[13] = Half life in Sprague-Dawley rat at 1 mg/kg, ip; format: ADME, organism-based; settings: in vivo; summary of the method: as §2
[14] = AUC (0 to 24 hrs) in Sprague-Dawley rat at 3 mg/kg, ip; format: ADME, organism-based; parameters: time < 24 hr, dose 3 mg/kg, route intraperitoneal; settings: in vivo; summary of the method: as §2
[15] = Tmax in Sprague-Dawley rat at 3 mg/kg, ip; format: ADME, organism-based; settings: in vivo; summary of the method: as §3
[16] = Cmax in Sprague-Dawley rat at 10 mg/kg, ip; format: ADME, organism-based; parameters: dose 10 mg/kg, route intraperitoneal; settings: in vivo; summary of the method: as §2
[17] = Half life in Sprague-Dawley rat at 10 mg/kg, ip; format: ADME, organism-based; settings: in vivo; summary of the method: as §2
[18] = Plasma concentration in Sprague-Dawley rat at 3 mg/kg, ip after 1 hr; format: ADME, organism-based
Summary of the method: (§4)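 Separate experiment: single ip doses of 1, 3 and 10 mg/kg to rats, compound in water adjusted to pH 7–7.5 with NaOH; plasma (with csf) sampled at 0.5, 1 and 4 h; mean plasma concentrations ± SEM reported.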

[19] = Plasma concentration in Sprague-Dawley rat at 10 mg/kg, ip after 1 hr; format: ADME, organism-based; summary of the method: as §4
[20] = Plasma concentration in Sprague-Dawley rat at 1 mg/kg, ip after 4 hrs; format: ADME, organism-based; summary of the method: as §4
[21] = Drug level in Sprague-Dawley rat cerebrospinal fluid at 1 mg/kg, ip after 0.5 hrs; format: ADME, organism-based; settings: read-out: Drug uptake
Summary of the method: (§5)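 Male Sprague–Dawley rats received single ip doses of 1, 3 or 10 mg/kg. Cerebrospinal fluid and plasma levels were determined at 0.5, 1 and 4 h. Mean csf concentration (nM ± SEM) is reported.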

[22] = Drug level in Sprague-Dawley rat cerebrospinal fluid at 3 mg/kg, ip after 0.5 hrs; format: ADME, organism-based; settings: read-out: Drug uptake; summary of the method: as §5
[23] = molecular target: T1, Metabotropic glutamate receptor 3; experiment: Agonist activity at human recombinant mGlu3 receptor expressed in AV12 cells assessed as inhibition of forskolin-stimulated cAMP production after 1 hr by fluorescence assay; format: functional, cell-based
[24] = molecular target: T1, Metabotropic glutamate receptor 3; experiment: Antagonist activity at human recombinant mGlu3 receptor expressed in AV12 cells assessed as reversal of DCG-4-inhibited, forskolin-stimulated cAMP production after 1 hr by fluorescence assay; format: functional, cell-based
[25] = molecular target: Metabotropic glutamate receptor 1 (Homo sapiens, UniProt Q13255); experiment: Antagonist activity at human recombinant mGlu1 receptor expressed in AV12 cells assessed as inhibition of glutamate-stimulated Ca2+ mobilization after 1 hr by FLIPR assay; format: functional, cell-based
Metabotropic glutamate receptor 1, sequence (Q13255 whole entry): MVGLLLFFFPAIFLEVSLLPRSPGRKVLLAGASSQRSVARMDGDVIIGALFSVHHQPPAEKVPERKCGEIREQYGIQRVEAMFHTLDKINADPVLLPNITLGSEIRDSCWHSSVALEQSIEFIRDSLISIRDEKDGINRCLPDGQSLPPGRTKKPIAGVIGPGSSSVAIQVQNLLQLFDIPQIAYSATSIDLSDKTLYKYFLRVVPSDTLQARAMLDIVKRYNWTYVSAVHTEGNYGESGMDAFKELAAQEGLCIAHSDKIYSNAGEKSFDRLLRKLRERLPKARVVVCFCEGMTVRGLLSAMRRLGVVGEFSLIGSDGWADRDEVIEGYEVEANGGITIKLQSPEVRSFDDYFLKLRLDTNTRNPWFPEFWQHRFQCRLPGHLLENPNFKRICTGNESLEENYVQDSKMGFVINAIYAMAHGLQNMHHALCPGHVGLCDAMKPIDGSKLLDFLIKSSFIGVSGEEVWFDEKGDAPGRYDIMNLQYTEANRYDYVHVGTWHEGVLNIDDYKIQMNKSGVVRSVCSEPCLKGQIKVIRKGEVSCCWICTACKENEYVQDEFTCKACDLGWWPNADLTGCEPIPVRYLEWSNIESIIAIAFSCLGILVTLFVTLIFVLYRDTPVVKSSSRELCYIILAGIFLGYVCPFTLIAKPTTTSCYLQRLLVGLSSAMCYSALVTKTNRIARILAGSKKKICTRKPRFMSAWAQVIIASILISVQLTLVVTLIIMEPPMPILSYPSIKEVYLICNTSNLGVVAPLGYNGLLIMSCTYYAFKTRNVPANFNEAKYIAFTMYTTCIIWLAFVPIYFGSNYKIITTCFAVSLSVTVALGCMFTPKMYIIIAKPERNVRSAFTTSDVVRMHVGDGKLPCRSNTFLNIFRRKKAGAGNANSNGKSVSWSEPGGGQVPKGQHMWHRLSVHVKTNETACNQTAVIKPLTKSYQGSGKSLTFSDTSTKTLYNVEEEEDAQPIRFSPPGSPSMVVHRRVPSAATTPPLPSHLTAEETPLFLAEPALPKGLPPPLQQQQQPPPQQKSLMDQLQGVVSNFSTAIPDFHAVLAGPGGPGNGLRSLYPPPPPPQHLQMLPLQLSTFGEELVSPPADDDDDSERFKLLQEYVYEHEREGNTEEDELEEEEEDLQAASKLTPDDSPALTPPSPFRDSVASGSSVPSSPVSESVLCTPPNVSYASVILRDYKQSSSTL

[26] = molecular target: T2, Metabotropic glutamate receptor 4 (Homo sapiens, UniProt Q14833); experiment: Agonist activity at human recombinant mGlu4 receptor expressed in AV12 cells assessed as stimulation of Ca2+ mobilization after 1 hr by FLIPR assay; format: functional, cell-based
T2 sequence (Q14833 whole entry): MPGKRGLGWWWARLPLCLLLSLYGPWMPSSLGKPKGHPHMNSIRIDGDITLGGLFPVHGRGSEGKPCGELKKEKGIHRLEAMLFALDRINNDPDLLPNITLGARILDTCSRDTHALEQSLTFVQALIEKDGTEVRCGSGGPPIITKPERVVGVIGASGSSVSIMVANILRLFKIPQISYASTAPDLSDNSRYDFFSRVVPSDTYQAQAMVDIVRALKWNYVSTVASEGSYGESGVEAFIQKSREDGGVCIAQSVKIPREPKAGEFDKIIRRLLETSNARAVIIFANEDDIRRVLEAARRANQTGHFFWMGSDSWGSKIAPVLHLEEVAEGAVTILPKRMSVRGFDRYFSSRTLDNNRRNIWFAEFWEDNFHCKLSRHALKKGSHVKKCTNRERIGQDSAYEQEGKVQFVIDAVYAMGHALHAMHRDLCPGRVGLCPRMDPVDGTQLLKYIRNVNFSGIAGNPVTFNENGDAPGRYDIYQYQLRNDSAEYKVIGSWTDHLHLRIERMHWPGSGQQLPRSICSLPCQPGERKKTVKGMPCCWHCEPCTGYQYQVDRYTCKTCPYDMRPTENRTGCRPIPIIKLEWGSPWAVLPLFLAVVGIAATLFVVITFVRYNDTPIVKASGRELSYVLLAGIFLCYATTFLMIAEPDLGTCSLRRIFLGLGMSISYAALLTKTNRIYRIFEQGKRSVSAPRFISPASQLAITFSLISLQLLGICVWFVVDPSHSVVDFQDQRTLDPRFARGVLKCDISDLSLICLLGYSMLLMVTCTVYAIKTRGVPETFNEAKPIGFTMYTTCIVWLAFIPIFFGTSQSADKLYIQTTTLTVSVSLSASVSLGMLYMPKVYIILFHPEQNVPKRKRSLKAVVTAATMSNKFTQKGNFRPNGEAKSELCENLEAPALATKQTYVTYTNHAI

[27] = molecular target: T2, Metabotropic glutamate receptor 4; experiment: Antagonist activity at human recombinant mGlu4 receptor expressed in AV12 cells assessed as inhibition of glutamate-stimulated Ca2+ mobilization after 1 hr by FLIPR assay; format: functional, cell-based
[28] = molecular target: Metabotropic glutamate receptor 5 (Homo sapiens, UniProt P41594); experiment: Antagonist activity at human recombinant mGlu5 receptor expressed in AV12 cells assessed as inhibition of glutamate-stimulated Ca2+ mobilization after 1 hr by FLIPR assay; format: functional, cell-based
Metabotropic glutamate receptor 5, sequence (P41594 whole entry): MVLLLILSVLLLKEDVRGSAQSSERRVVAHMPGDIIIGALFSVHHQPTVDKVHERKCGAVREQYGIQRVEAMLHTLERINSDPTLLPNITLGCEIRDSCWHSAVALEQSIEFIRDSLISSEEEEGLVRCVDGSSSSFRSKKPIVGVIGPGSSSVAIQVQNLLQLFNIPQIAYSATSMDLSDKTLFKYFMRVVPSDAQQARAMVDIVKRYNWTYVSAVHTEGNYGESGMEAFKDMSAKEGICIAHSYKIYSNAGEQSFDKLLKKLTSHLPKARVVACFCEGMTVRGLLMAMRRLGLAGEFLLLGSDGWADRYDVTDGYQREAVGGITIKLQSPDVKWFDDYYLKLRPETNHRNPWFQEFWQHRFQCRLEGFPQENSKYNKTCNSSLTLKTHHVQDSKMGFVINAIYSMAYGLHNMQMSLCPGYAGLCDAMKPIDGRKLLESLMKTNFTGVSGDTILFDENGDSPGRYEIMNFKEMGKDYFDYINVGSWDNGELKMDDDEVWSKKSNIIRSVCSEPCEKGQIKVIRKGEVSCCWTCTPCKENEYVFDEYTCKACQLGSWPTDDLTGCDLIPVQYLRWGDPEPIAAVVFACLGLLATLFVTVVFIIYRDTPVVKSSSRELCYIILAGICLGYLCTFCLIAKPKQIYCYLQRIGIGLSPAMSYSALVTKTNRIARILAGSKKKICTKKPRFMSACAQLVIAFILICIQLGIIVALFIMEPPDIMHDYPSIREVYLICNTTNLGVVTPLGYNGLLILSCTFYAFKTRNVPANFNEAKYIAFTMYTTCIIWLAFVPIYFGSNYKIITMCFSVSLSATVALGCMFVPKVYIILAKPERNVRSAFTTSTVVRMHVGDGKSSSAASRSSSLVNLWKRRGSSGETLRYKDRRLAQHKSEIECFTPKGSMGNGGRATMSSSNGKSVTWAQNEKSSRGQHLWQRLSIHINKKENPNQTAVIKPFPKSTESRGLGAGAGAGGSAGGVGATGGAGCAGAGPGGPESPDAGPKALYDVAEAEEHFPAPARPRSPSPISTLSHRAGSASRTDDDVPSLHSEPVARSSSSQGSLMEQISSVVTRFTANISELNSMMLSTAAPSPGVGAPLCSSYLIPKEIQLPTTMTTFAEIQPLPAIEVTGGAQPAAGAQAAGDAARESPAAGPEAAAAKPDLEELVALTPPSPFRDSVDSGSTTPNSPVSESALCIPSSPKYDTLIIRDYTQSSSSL

[29] = molecular target: Metabotropic glutamate receptor 6 (Homo sapiens, UniProt O15303); experiment: Agonist activity at human recombinant mGlu6 receptor expressed in AV12 cells assessed as inhibition of forskolin-stimulated cAMP production after 1 hr by fluorescence assay; format: functional, cell-based
[30] = molecular target: Metabotropic glutamate receptor 8 (Homo sapiens, UniProt O00222); experiment: Agonist activity at human recombinant mGlu8 receptor expressed in AV12 cells assessed as stimulation of Ca2+ mobilization after 1.5 hrs by FLIPR assay; format: functional, cell-based
[31] = Drug level in Sprague-Dawley rat cerebrospinal fluid at 10 mg/kg, ip after 1 hr; format: ADME, organism-based; settings: read-out: Drug uptake; summary of the method: as §5
[32] = Drug level in Sprague-Dawley rat cerebrospinal fluid at 3 mg/kg, ip after 4 hrs; format: ADME, organism-based; settings: read-out: Drug uptake; summary of the method: as §5
[33] = Drug level in Sprague-Dawley rat cerebrospinal fluid at 10 mg/kg, ip after 4 hrs; format: ADME, organism-based; settings: read-out: Drug uptake; summary of the method: as §5
Rattus norvegicus [34] = experiment: Antipsychosis activity in ip dosed Sprague-Dawley rat assessed as reduction of […] in horizontal ambulations administered 30 mins before PCP challenge measured after 60 mins; format: functional
Rattus norvegicus [35] = experiment: Toxicity in Sprague-Dawley rat assessed as impairment of neuromuscular coordination at 10 mg/kg, ip after 2 to 3 hrs by rotarod test; format: organism-based; settings: in vivo
Rattus norvegicus [36] = experiment: Toxicity in Sprague-Dawley rat assessed as impairment of neuromuscular coordination at 3 mg/kg, ip after 1 to 3 hrs by rotarod test; format: organism-based; settings: in vivo

With N[C@@]1(C(=O)O)C[C@@H](Sc2nc[nH]n2)[C@H]2[C@H](C(=O)O)[C@H]21 the EC50 [1] was 0.0221 µM, the EC50 [2] was 5.68 µM and the EC50 [3] was 1.17 µM. For the same compound, the solubility [4] was > 0.1 mM, the solubility at 20 µM [5] was > 10 mM and the metabolised at 2 µM [6] was < 10%. For the same compound, the inhibition at 10 µM (CYP3A4) was < 10%, the inhibition at 10 µM (CYP2D6) was < 10% and the inhibition at 10 µM (CYP2C9) was < 10%. The fraction unbound [7] was > 0.98, the clearance [8] was 12.3 mL/min/kg and the Vd [9] was 1.01 L/kg. The half-life [10] was 3.7 h, the bioavailability [11] was 4% and the Tmax [12] was 0.4 h. For the same compound, the half-life [13] was 1.2 h, the AUC(0-t) at 24 h [14] was 10.8 µM·h and the Tmax [15] was 0.33 h. It also gave a Cmax [16] of 31100 nM, a half-life [17] of 5.2 h and a concentration at 1 h [18] of 4980 nM. The concentration at 1 h [19] was 23600 nM, the concentration at 4 h [20] was 314 nM and the concentration at 0.5 h [21] was 48.8 nM. It also gave a concentration at 0.5 h [22] of 97.3 nM, an EC50 [23] of 0.129 µM and an IC50 [24] of 2.73 µM. The IC50 [25] was > 12.5 µM, the EC50 [26] was > 25 µM and the IC50 [27] was > 12.5 µM. The IC50 [28] was > 12.5 µM, the EC50 [29] was 3.45 µM and the EC50 [30] was > 25 µM. It also gave a concentration at 1 h [31] of 272 nM, a concentration at 4 h [32] of 27.5 nM and a concentration at 4 h [33] of 86.7 nM. The ED50 (Rattus norvegicus [34]) was 1.2 mg/kg, the Activity (Rattus norvegicus [35]) was “Non-toxic” and the Activity (Rattus norvegicus [36]) was “Non-toxic”.
